Compound activity (PubChem)
KCC2 mod = KCC2 cotransporter modulators, thallium flux, primary screen, cell-based, HEK293 KCC2, FluoZin-2 fluorescence, MLSMR. KCC2 cells, thallium flux FluoZin-2 fluorescence. B-score of Tl+ flux slope (higher = more flux/activation; lower = inhibition) at 10 µM. 2.2% of 190,000 active. AID 1456, 2008;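 active = thallium flux slope and its plate-corrected score both differing from the plate sample mean at a set confidence after two filtering rounds, in either direction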;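 note: slope of fluorescence scaled to starting intensity during 10 to 20 s after thallium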
Lmaj promast = Leishmania major promastigote growth inhibition, primary screen; Leishmania major promastigotes, resazurin fluorescence viability; inhibition, % at 10 µM; 9% of 200,000 active; in the data active = inhibition above about 50%;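 note: promastigotes grown with compound for 44 hours at 28 °C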
Diaph inh CS = diaphorase inhibitors and chemical oxidizers, primary screen, counter-screen for diaphorase-coupled primary assays, biochemical, uHTS, resorufin fluorescence; diaphorase resazurin-to-resorufin fluorescence, NADH, 16 min; bacterial (C. kluyveri) enzyme, not human; inhibition, % at 20 µM; 0.69% of 190,000 active;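 active = primary screen inhibition at 20 µM above a set limit, cut at about 50% in these data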;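 note: plate controls were DMSO with full reaction for no effect and wells lacking NADH for full effect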
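Test system: bacterial diaphorase enzyme (C. kluyveri); Quantity: 0.14 U/mL diaphorase, enzyme working solution; Times: reaction incubation of 16 min at room temperature; Measured by: fluorescence of resorufin formed from resazurin, Ex 544/Em 590 nm; Benchmarks: positive control minus NADH, DMSO neutral control.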
WT yeast gro inh = growth inhibition of WT strain, primary screen, mitochondrial fusion inhibitor project, WT and mutant strains, chemical genetic | mitochondrial fusion phenotypic screen | inhibition, % at 10 µM | 2.1% of 190,000 active; in the data active = inhibition above about 58%; tested in S. cerevisiae
ROMK mod = ROMK potassium channel modulators, primary screen, cell-based, thallium flux, MLSMR library | ATP-sensitive inward rectifier potassium channel 1 (Homo sapiens), P48048 | AID 1918, 2009 | 2% of 130,000 active | Tet-inducible ROMK, thallium flux fluorescence; actives lie on both sides | B-score at 10 µM;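 active = signal ratio slope over the read window, or its plate-corrected B-score, at least 3 SD from the plate mean, either direction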;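 note: B-score of the F/F0 ratio slope over 7 to 12 s after thallium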
Diaphorase act = compounds boosting diaphorase resazurin reduction – biochemical, uHTS, resorufin fluorescence, counter-screen for diaphorase-coupled primary assays, primary screen | Diaphorase/resazurin coupled assay, 16 min; hits give high values; 1 = vehicle wells, 0 = NADH-free wells | 0.005% of 190,000 active | AID 1229, 2008 | activation factor at 20 µM;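 active = diaphorase activity raised at least twofold by the compound at 20 µM; inactive = activation factor below 2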
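Assay system: Purified diaphorase enzyme from Clostridium kluyveri | Amount: Enzyme 0.07 U/mL final | Dosing: Compound 20 µM once, DMSO 1% | Timing: 16 min reaction at room temperature | Detection: Fluorescence, excitation 544 nm and emission 590 nm | Evaluation: Higher resorufin formation from activation or reduction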
Starred values were filed as active, the others as inactive. A selection: hits, their analogues and other compounds. The true share with any hit is near 12%.

How did CCCCCCNCc1cccc(Br)c1 do in these assays?
KCC2 mod: 0.2; Lmaj promast: 54*; Diaph inh CS: -7; WT yeast gro inh: 21; ROMK mod: -0.41; Diaphorase act: 1.1

What do the screens show for `Cn1c(=O)c2ncn(CC(=O)N=Nc3c(O)[nH]c4ccccc34)c2n(C)c1=O`?
KCC2 mod: 0.33; Lmaj promast: -1; Diaph inh CS: -12; WT yeast gro inh: -8; ROMK mod: -0.77; Diaphorase act: 1.1

Results for COC(=O)c1c(NC(NC(=O)C(C)C)C(Cl)(Cl)Cl)sc2c1CCC2 (configuration not stated) ?
KCC2 mod: -0.98; Lmaj promast: 53*; Diaph inh CS: 24; WT yeast gro inh: 60*; ROMK mod: -0.59; Diaphorase act: 0.8

What do the screens show for `COc1ccc(-n2c(SCC3CNC(=O)O3)nnc2-c2ccc(Cl)cc2)cc1` (configuration not stated)?
KCC2 mod: -1.1; Lmaj promast: 92*; Diaph inh CS: 8; WT yeast gro inh: -12; ROMK mod: 0.24; Diaphorase act: 0.9

What do the screens show for `COc1ccc(/C=N/Nc2cc(C)nc(-n3nc(C)cc3C)n2)cc1`?
KCC2 mod: 0.84; Lmaj promast: 96*; Diaph inh CS: 2; WT yeast gro inh: 60*; Diaphorase act: 1

What do the screens show for `COc1cccc(C(=O)N2CCN(CCCc3ccccc3)CC2)c1OC`?
Lmaj promast: 93*; Diaph inh CS: 23; ROMK mod: -0.69; Diaphorase act: 0.8

What do the screens show for `Cc1ccc(NC(=O)C2(NC(=O)c3ccccn3)CCCCC2)cc1Br`?
KCC2 mod: -0.82; Lmaj promast: 58*; Diaph inh CS: 15; WT yeast gro inh: 35; Diaphorase act: 0.9

Results for C=CCN(C(=O)c1cccc(S(=O)(=O)N2CCN(C)CC2)c1)c1nc(-c2ccccc2)cs1 ?
KCC2 mod: -0.6; Lmaj promast: 0; Diaph inh CS: 29; WT yeast gro inh: 59*; ROMK mod: 0.73; Diaphorase act: 0.7

How did CCc1ccc(NC(=S)N2CCCCCCC2)cc1 do in these assays?
KCC2 mod: -0.24; Lmaj promast: 56*; Diaph inh CS: 17; WT yeast gro inh: 64*; ROMK mod: 0.3; Diaphorase act: 0.8

What do the screens show for `Cc1ccnc(NC(=S)NC(=O)c2cccs2)c1`?
KCC2 mod: 26*; Lmaj promast: -2; Diaph inh CS: 14; WT yeast gro inh: 20; ROMK mod: 0.47; Diaphorase act: 0.9

Results for NC(=O)C1CCN(C(=O)/C=C/c2ccco2)CC1 ?
KCC2 mod: 0.56; Lmaj promast: -9; Diaph inh CS: -5; WT yeast gro inh: -8; ROMK mod: 0.18; Diaphorase act: 1.1

Results for CC(=O)Nc1ccc(/C=C(\C#N)C(=O)NC2CCCCC2)cc1 ?
KCC2 mod: -0.00077; Lmaj promast: 22; Diaph inh CS: 16; WT yeast gro inh: -18; ROMK mod: -0.15; Diaphorase act: 0.8

How did CCCCn1c2c(c(=N)c3ccccc31)CCC2 do in these assays?
KCC2 mod: -1.2; ROMK mod: 0.21

How did CC(=O)c1cc(-c2ccccc2)n(CC(=O)N2CCC(N3CCCCC3)CC2)c1C do in these assays?
KCC2 mod: 1.4; Lmaj promast: 95*; Diaph inh CS: 10; WT yeast gro inh: -3; Diaphorase act: 0.9
